Measured values: ChEMBL document CHEMBL4819122, “Novel 4-(piperazin-1-yl)quinolin-2(1H)-one bearing thiazoles with antiproliferative activity through VEGFR-2-TK inhibition” (Bioorg Med Chem, 2021)
Calls of active or inactive are those of the source. The calls are words filed in the database; no cut-off is given here.

Experiments:
K562 = assay: Cytotoxicity against human K-562 assessed as growth inhibition at 10 uM by NCI protocol relative to control; format: functional; conditions: read-out: GI
Outline: (§1)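 Run by NCI as a single-dose screen at 10 μM across the sixty-cell-line panel, which covers nine human tumour tissue types. The read-out is percent growth inhibition of treated cells relative to untreated cells.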

MOLT-4 = assay: Cytotoxicity against human MOLT-4 assessed as growth inhibition at 10 uM by NCI protocol relative to control; format: functional; conditions: read-out: GI; outline: as §1
RPMI-8226 = assay: Cytotoxicity against human RPMI-8226 assessed as growth inhibition at 10 uM by NCI protocol relative to control; format: functional; conditions: read-out: GI; outline: as §1
A549 = assay: Cytotoxicity against human A549 assessed as growth inhibition at 10 uM by NCI protocol relative to control; format: functional; conditions: read-out: GI; outline: as §1
EKVX = assay: Cytotoxicity against human EKVX assessed as growth inhibition at 10 uM by NCI protocol relative to control; format: functional; conditions: read-out: GI; outline: as §1
HOP-92 = assay: Cytotoxicity against human HOP-92 assessed as growth inhibition at 10 uM by NCI protocol relative to control; format: functional; conditions: read-out: GI; outline: as §1
NCI-H23 = assay: Cytotoxicity against human NCI-H23 assessed as growth inhibition at 10 uM by NCI protocol relative to control; format: functional; conditions: read-out: GI; outline: as §1
NCI-H460 = assay: Cytotoxicity against human NCI-H460 assessed as growth inhibition at 10 uM by NCI protocol relative to control; format: functional; conditions: read-out: GI; outline: as §1
HCC 2998 = assay: Cytotoxicity against human HCC-2998 assessed as growth inhibition at 10 uM by NCI protocol relative to control; format: functional; conditions: read-out: GI; outline: as §1
HT-29 = assay: Cytotoxicity against human HT29 assessed as growth inhibition at 10 uM by NCI protocol relative to control; format: functional; conditions: read-out: GI; outline: as §1
KM12 = assay: Cytotoxicity against human KM12 assessed as growth inhibition at 10 uM by NCI protocol relative to control; format: functional; conditions: read-out: GI; outline: as §1
SW-620 = assay: Cytotoxicity against human SW-620 assessed as growth inhibition at 10 uM by NCI protocol relative to control; format: functional; conditions: read-out: GI
Outline: (§2)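 Run by the NCI under its standard protocol: one dose of 10 μM against a sixty-line panel from nine human tumour tissues. Result given as percent growth inhibition of treated cells relative to untreated cells.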

SF-295 = assay: Cytotoxicity against human SF-295 assessed as growth inhibition at 10 uM by NCI protocol relative to control; format: functional; conditions: read-out: GI; outline: as §1
SF-539 = assay: Cytotoxicity against human […] assessed as growth inhibition at 10 uM by NCI protocol relative to control; format: functional; conditions: read-out: GI; outline: as §1
SNB-19 = assay: Cytotoxicity against human SNB-19 assessed as growth inhibition at 10 uM by NCI protocol relative to control; format: functional; conditions: read-out: GI; outline: as §2
SNB-75 = assay: Cytotoxicity against human SNB-75 assessed as growth inhibition at 10 uM by NCI protocol relative to control; format: functional; conditions: read-out: GI; outline: as §2
U-251 = assay: Cytotoxicity against human U251 assessed as growth inhibition at 10 uM by NCI protocol relative to control; format: functional; conditions: read-out: GI; outline: as §2
LOX IMVI = assay: Cytotoxicity against human LOX IMVI assessed as growth inhibition at 10 uM by NCI protocol relative to control; format: functional; conditions: read-out: GI; outline: as §1
Malme-3M = assay: Cytotoxicity against human MALME-3M assessed as growth inhibition at 10 uM by NCI protocol relative to control; format: functional; conditions: read-out: GI; outline: as §1
MDA-MB-435 = assay: Cytotoxicity against human MDA-MB-435 assessed as growth inhibition at 10 uM by NCI protocol relative to control; format: functional, cell-based; outline: as §1
SK-MEL-28 = assay: Cytotoxicity against human SK-MEL-28 assessed as growth inhibition at 10 uM by NCI protocol relative to control; format: functional; conditions: read-out: GI; outline: as §1
SK-MEL-5 = assay: Cytotoxicity against human SK-MEL-5 assessed as growth inhibition at 10 uM by NCI protocol relative to control; format: functional; conditions: read-out: GI; outline: as §1
UACC-257 = assay: Cytotoxicity against human UACC-257 assessed as growth inhibition at 10 uM by NCI protocol relative to control; format: functional; conditions: read-out: GI; outline: as §2
UACC-62 = assay: Cytotoxicity against human UACC-62 assessed as growth inhibition at 10 uM by NCI protocol relative to control; format: functional; conditions: read-out: GI; outline: as §2
IGROV-1 = assay: Cytotoxicity against human IGROVI assessed as growth inhibition at 10 uM by NCI protocol relative to control; format: functional; conditions: read-out: GI; outline: as §1
OVCAR-3 = assay: Cytotoxicity against human OVCAR-3 assessed as growth inhibition at 10 uM by NCI protocol relative to control; format: functional; conditions: read-out: GI; outline: as §1
OVCAR-4 = assay: Cytotoxicity against human OVCAR-4 assessed as growth inhibition at 10 uM by NCI protocol relative to control; format: functional; conditions: read-out: GI; outline: as §1
OVCAR-8 = assay: Cytotoxicity against human OVCAR-8 assessed as growth inhibition at 10 uM by NCI protocol relative to control; format: functional; conditions: read-out: GI; outline: as §1
NCI/ADR-RES = assay: Cytotoxicity against human NCl/ADR-RES assessed as growth inhibition at 10 uM by NCI protocol relative to control; format: functional; conditions: read-out: GI; outline: as §1
SK-OV-3 = assay: Cytotoxicity against human SK-OV-3 assessed as growth inhibition at 10 uM by NCI protocol relative to control; format: functional; conditions: read-out: GI; outline: as §1
786-0 = assay: Cytotoxicity against human 786-0 assessed as growth inhibition at 10 uM by NCI protocol relative to control; format: functional; conditions: read-out: GI; outline: as §1
A498 = assay: Cytotoxicity against human A498 assessed as growth inhibition at 10 uM by NCI protocol relative to control; format: functional; conditions: read-out: GI; outline: as §1
ACHN = assay: Cytotoxicity against human ACHN assessed as growth inhibition at 10 uM by NCI protocol relative to control; format: functional; conditions: read-out: GI; outline: as §1
CAKI-1 = assay: Cytotoxicity against human Caki1 assessed as growth inhibition at 10 uM by NCI protocol relative to control; format: functional; conditions: read-out: GI; outline: as §1
RXF 393 = assay: Cytotoxicity against human RXF 393 assessed as growth inhibition at 10 uM by NCI protocol relative to control; format: functional; conditions: read-out: GI; outline: as §1
SN12C = assay: Cytotoxicity against human SN12C assessed as growth inhibition at 10 uM by NCI protocol relative to control; format: functional; conditions: read-out: GI; outline: as §2
PC-3 = assay: Cytotoxicity against human PC3 assessed as growth inhibition at 10 uM by NCI protocol relative to control; format: functional; conditions: read-out: GI; outline: as §1
MCF7 = assay: Cytotoxicity against human MCF7 assessed as growth inhibition at 10 uM by NCI protocol relative to control; format: functional; conditions: read-out: GI; outline: as §1
MDA-MB-231 = assay: Cytotoxicity against human MDA-MB-231 assessed as growth inhibition at 10 uM by NCI protocol relative to control; format: functional; conditions: read-out: GI; outline: as §1
Hs-578T = assay: Cytotoxicity against human HS 578T assessed as growth inhibition at 10 uM by NCI protocol relative to control; format: functional; conditions: read-out: GI; outline: as §1
MDA-MB-468 = assay: Cytotoxicity against human MDA-MB-468 assessed as growth inhibition at 10 uM by NCI protocol relative to control; format: functional; conditions: read-out: GI; outline: as §1

SMILES: O=C(CN1CCN(c2cc(=O)[nH]c3ccc(F)cc23)CC1)Nc1nc(-c2ccc(Cl)cc2)cs1
- inhibition of growth at 10 µM (K562): 44.8%
- inhibition of growth at 10 µM (MOLT-4): 52.8%
- inhibition of growth at 10 µM (RPMI-8226): 38.3%
- inhibition of growth at 10 µM (A549): 44.4%
- inhibition of growth at 10 µM (EKVX): 43.3%
- inhibition of growth at 10 µM (HOP-92): 29.7%
- inhibition of growth at 10 µM (NCI-H23): 28.8%
- inhibition of growth at 10 µM (NCI-H460): 18.1%
- inhibition of growth at 10 µM (HCC 2998): 30.9%
- inhibition of growth at 10 µM (HT-29): 25.6%
- inhibition of growth at 10 µM (KM12): 30.1%
- inhibition of growth at 10 µM (SW-620): 41.2%
- inhibition of growth at 10 µM (SF-295): 20.4%
- inhibition of growth at 10 µM (SF-539): 30.5%
- inhibition of growth at 10 µM (SNB-19): 30.8%
- inhibition of growth at 10 µM (SNB-75): 46.2%
- inhibition of growth at 10 µM (U-251): 37.3%
- inhibition of growth at 10 µM (LOX IMVI): 21.8%
- inhibition of growth at 10 µM (Malme-3M): 43.3%
- growth inhibition (GI) (MDA-MB-435): inactive
- inhibition of growth at 10 µM (SK-MEL-28): 17.3%
- inhibition of growth at 10 µM (SK-MEL-5): 34.6%
- inhibition of growth at 10 µM (UACC-257): 31.3%
- inhibition of growth at 10 µM (UACC-62): 32%
- inhibition of growth at 10 µM (IGROV-1): 50.8%
- inhibition of growth at 10 µM (OVCAR-3): 16.9%
- inhibition of growth at 10 µM (OVCAR-4): 39.1%
- inhibition of growth at 10 µM (OVCAR-8): 24%
- inhibition of growth at 10 µM (NCI/ADR-RES): 41.9%
- inhibition of growth at 10 µM (SK-OV-3): 11.9%
- inhibition of growth at 10 µM (786-0): 32.8%
- inhibition of growth at 10 µM (A498): 60.5%
- inhibition of growth at 10 µM (ACHN): 38.5%
- inhibition of growth at 10 µM (CAKI-1): 55.5%
- inhibition of growth at 10 µM (RXF 393): 37.6%
- inhibition of growth at 10 µM (SN12C): 36.2%
- inhibition of growth at 10 µM (PC-3): 45.1%
- inhibition of growth at 10 µM (MCF7): 39.7%
- inhibition of growth at 10 µM (MDA-MB-231): 16.6%
- inhibition of growth at 10 µM (Hs-578T): 33.5%
- inhibition of growth at 10 µM (MDA-MB-468): 51.4%
